pIC50: −log10 of the molar value. “And” between values parts separate entries of the source, which are not always exact repeats. Equal values may be shown once. Blank lines part the entries; values can stand above or below the compound they belong to.
What was measured:
[1] = tested on: axitinib metabolism in human liver microsomes; assay type: in vitro ADME; conditions: probe axitinib
[2] = assay type: in vivo, human healthy volunteers
[3] = Safety and tolerability; assay type: in vivo, human healthy volunteers
Outline: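 Healthy volunteers in a randomized crossover separated by a 14-day washout. Treatments were a single fasted oral 5-mg dose on day 1, or ketoconazole 400 mg/day on days 1–7 with the 5-mg dose on day 4. Safety was monitored through adverse events, vital signs, ECGs, laboratory tests and physical examinations. AEs were graded by NCI CTCAE v3.0. All subjects receiving at least one dose of any study medication were included.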

[4] = Blood pressure change from baseline in crossover study; assay type: in vivo, human healthy volunteers
Outline: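 Randomized two-way crossover in healthy volunteers with placebo on day –1 and a 14-day washout. In one arm, a single oral 5-mg dose was given on day 1 after an overnight fast of at least 8 h. In the other, oral ketoconazole 400 mg/day was given on days 1–7, with the 5-mg dose given alongside it on day 4. BP was measured before blood sampling at PK timepoints and at 10 h post-dose, expressed as time-matched change from baseline. Analysis required at least one baseline and one post-baseline reading.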

[5] = Intrinsic clearance converted from in vivo systemic clearance; design: species or system human healthy volunteers
[6] = tested on: tumor growth; conditions: pre-clinical tumor growth inhibition studies; cited from earlier work
[7] = cited from earlier work
[8] = concurrent administration of phenytoin, one patient; cited from earlier work
[9] = ketoconazole 400 mg; based on IC50 in human liver microsomal preparations
[10] = in the presence of ketoconazole
[11] = axitinib in combination with ketoconazole

- pIC50 [1]: 6.40
SMILES: CC(=O)N1CCN(c2ccc(OCC3COC(Cn4ccnc4)(c4ccc(Cl)cc4Cl)O3)cc2)CC1 (stereo not drawn) [Ketoconazole, ketoconazole]

- pre-dose axitinib plasma concentration ([2]; all pre-dose samples, below lower limit of quantification): < 0.100 ng/mL
- half-life ([2]; human, plasma, oral, 5 mg): 9.44 h
- fold increase in axitinib geometric mean AUC0–∞ observed clinically [2, 10]: 2.06 fold and ~ 2 fold
- fold increase in axitinib geometric mean Cmax observed clinically [2, 10]: 1.50 fold and ~ 1.5 fold
- clearance attributed to non-metabolic pathways, share ([5]; remaining clearance): 20%
- contribution of CYP3A to total CLint ([5]; sensitivity analyses): 50%
- contribution of glucuronidation to total CLint ([5]; sensitivity analyses): 30%
- predicted fold increase in axitinib geometric mean AUC0–∞ [9]: 1.8 fold
- predicted fold increase in axitinib geometric mean Cmax [9]: 1.5 fold
SMILES: CNC(=O)c1ccccc1Sc1ccc2c(/C=C/c3ccccn3)n[nH]c2c1 [Axitinib]
- tolerability ([3]; axitinib alone, single 5-mg dose): well tolerated
- tolerability [3, 11]: well tolerated
- mean time-matched changes from baseline in BP [4, 11]: minimal
- mean time-matched changes from baseline in BP ([4]; axitinib treatment alone): minimal
- effective axitinib concentration [6]: 0.28 to 0.85 nmol/L
- average axitinib plasma concentration in clinical trials ([7]; after dosing 5 mg twice daily): 0.19 ± 0.12 nmol/L
- effective plasma terminal half-life [7]: 2 to 5 h
- oral absolute bioavailability [7]: approximately 58%
- time of peak plasma concentrations after dosing ([7]; oral, fed state): 1 to 4 h
- fold reduction of axitinib AUC0–24 [8]: approximately 10 fold
- fold reduction of axitinib Cmax [8]: approximately 10 fold

Source: PMC3256319 (Investigational New Drugs, 2010)
